Source: PubChem BioAssay (several laboratories)
IEC-6 cytotox: IEC-6 cytotoxicity, counter-screen for KLF5 inhibitors | luminescence viability | inhibition, % at 5 µM | 290,000 tested, 0.78% active; in the data active = inhibition above about 22%;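 also: 0% = plate median of test compound wells and 100% = cytotoxic reference compound wells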
bCat nuc transl: alters nuclear translocation of beta-catenin in HeLa cells. AID 1665. immunofluorescence imaging. 190,000 tested, 0.3% active. nuclear translocation activity, % at 5 µM;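 active = nuclear translocation activity above 50% at 5 µM, with a well cell count of 50 or more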;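 also: per-cell ratio of nuclear to cytoplasmic median beta-catenin stain intensity; plate controls were DMSO negative control for no effect and GSK-3 inhibitor IX positive control for full effect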
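System: Human HeLa cells, endogenous beta-catenin | Compound dosing: 5 µM primary, 0.02–20 µM confirmation | Timing: 24 h compound exposure at 37°C, 5% CO2 | Measured by: Fluorescence imaging of beta-catenin antibody stain plus DAPI | Read-out basis: % activation of per-cell nuclear versus cytoplasmic median beta-catenin signal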
MT stabilize HCS: microtubule stabilization, imaging screen; % tubulin-high responders, % at 10 µM; AID 2205; HeLa tubulin immunostaining HCS, 24 h; share of cells brighter than vehicle mean+2SD; 200,000 tested, 0.83% active;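 active = plate Z-score above 3 for both tubulin-high and condensed-nucleus cell shares, with cell loss under 80%, at 10 µM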;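 also: anti alpha tubulin signal scored within the nucleus-defined area of each cell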
BaF3 parental: reduces parental Ba/F3 cell viability, JAK2V617F counter-screen; AID 1486; 220,000 tested, 1.1% active; CellTiter-Glo ATP luminescence; inhibition, % at 5.6 µM;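 active = inhibition above a per-campaign cutoff, the mean inhibition of all tested compounds plus 3 SD, cut at about 27% in these data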;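 also: 0% = DMSO wells and 100% = JAK Inhibitor I control wells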
KLF5 inh: suppresses KLF5 promoter-driven expression | DLD-1 KLF5 promoter-luciferase reporter, luminescence | inhibition, % at 5 µM | 290,000 tested, 0.23% active;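 active = inhibition above a per-plate limit of that plate's mean compound inhibition plus 3 SD, cut at about 60% in these data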;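 also: 0% = DMSO wells and 100% = LY294002 at 200 µM; higher means less KLF5 promoter-driven luciferase light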
Ba/F3 V617F tox: reduce viability of Ba/F3 cells dependent on JAK2V617F; Ba/F3 EpoR-JAK2V617F viability, ATP luminescence; inhibition, % at 5.6 µM; 220,000 tested, 1.1% active;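 active = inhibition above the campaign mean plus 3 SD over all tested compounds, cut at about 24% in these data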;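 also: cytokine-independent growth of Ba/F3 cells driven by EpoR plus mutant JAK2; 0% = DMSO-treated cells and 100% = JAK inhibitor I control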
BaF3 tox 2: reduces parental Ba/F3 viability, JAK2V617F counter-screen. shares compounds with Ba/F3 V617F tox. 580 tested, 31% active. inhibition, % at 5.6 µM. CellTiter-Glo luminescence; cells kept alive by added IL-3;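 active = cell growth inhibition above the hit limit set in the earlier mutant JAK2 cell screen, cut at about 27% in these data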;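 also: plate controls were DMSO-treated cells for no effect and JAK Inhibitor I control wells for full effect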
JAK2V617F confrm: confirmation: loss of viability in JAK2V617F-dependent Ba/F3 cells; shares compounds with Ba/F3 V617F tox; inhibition, % at 5.6 µM; Ba/F3 EpoR-JAK2V617F viability, CellTiter-Glo luminescence; 580 tested, 66% active;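 active = mean inhibition above the hit cutoff derived in the earlier primary screen, cut at about 25% in these data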;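 also: 0% = DMSO-treated cells and 100% = JAK inhibitor I control wells; higher means lower luminescence from reduced cell ATP and viability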
* marks the source's active call; other numbers are inactive results. The list is not random: actives were taken first. Their share in the collection is about 2.1%.

`CCOc1ccc(Cl)cc1CNCCc1ccccc1F` gave IEC-6 cytotox 0, bCat nuc transl 0, BaF3 parental 63*, KLF5 inh -31 and Ba/F3 V617F tox 29*.
For O=C(c1ccncc1)C12CN3CN(CN(C3)C1)C2 the results were IEC-6 cytotox 5, bCat nuc transl 0, MT stabilize HCS 4, BaF3 parental -2, KLF5 inh -18 and Ba/F3 V617F tox -4.
COc1ccc(C2=NCC(=S)Nc3ccc(Cl)cc32)cc1Cl was read as IEC-6 cytotox -1, bCat nuc transl 0, MT stabilize HCS 5, BaF3 parental 7, KLF5 inh 6 and Ba/F3 V617F tox 3.
`CC1=CC(=C2C(=O)NC(=S)NC2=O)C=C(C(F)(F)F)N1CCc1ccccc1` gave IEC-6 cytotox -4, bCat nuc transl 3, MT stabilize HCS 25*, BaF3 parental 8, KLF5 inh -36 and Ba/F3 V617F tox -1.
c1ccc2c(CN3CCCCCC3)c[nH]c2c1 was read as IEC-6 cytotox 1, bCat nuc transl 0, MT stabilize HCS 2, BaF3 parental 26, KLF5 inh -27, Ba/F3 V617F tox 62*, BaF3 tox 2 11 and JAK2V617F confrm 76*.
For O=C(c1ccc(N2CCCCCC2)c([N+](=O)[O-])c1)N1CCC2(CC1)OCCO2 the results were IEC-6 cytotox 1, bCat nuc transl -2, BaF3 parental 9, KLF5 inh -7 and Ba/F3 V617F tox 1.
CN(C)C(=S)SSC(=S)N(C)C was read as IEC-6 cytotox 102*, bCat nuc transl -4, MT stabilize HCS 3, BaF3 parental -3, KLF5 inh 22, Ba/F3 V617F tox 39*, BaF3 tox 2 0 and JAK2V617F confrm 99*.
For Cc1nc2cc(C(=O)N3CCC4(CC3)OCCO4)ccc2n1-c1ccc(Br)cc1 the results were IEC-6 cytotox -7, bCat nuc transl 1, MT stabilize HCS 4, BaF3 parental 2, KLF5 inh -15 and Ba/F3 V617F tox -1.
`Nc1cccc(N=Cc2c(O)n(Cc3ccc(F)cc3)c(=O)[nH]c2=O)c1` gave IEC-6 cytotox -5, bCat nuc transl 3, MT stabilize HCS 3, BaF3 parental 3, KLF5 inh -56 and Ba/F3 V617F tox -2.
`COc1ccc(-n2c(C)nc3cc(C(=O)N4CCC5(CC4)OCCO5)ccc32)cc1` gave IEC-6 cytotox 2, bCat nuc transl 0, MT stabilize HCS 24*, BaF3 parental 1, KLF5 inh 5 and Ba/F3 V617F tox -4.
Screening O=C(c1ccc2c(c1)ncn2-c1ccc(F)cc1F)N1CCC2(CC1)OCCO2 returned IEC-6 cytotox 0, bCat nuc transl 0, MT stabilize HCS 21*, BaF3 parental 7, KLF5 inh -20 and Ba/F3 V617F tox 1.
O=c1[nH]c(=O)n(-c2ccc(F)cc2)c(O)c1C=Nc1ccccc1N1CCCC1 was read as IEC-6 cytotox -2, MT stabilize HCS 3, BaF3 parental 38*, KLF5 inh 1 and Ba/F3 V617F tox 5.
CN1CCC2(CC1)C(C#N)=C(N)NC(S)=C2C#N was read as IEC-6 cytotox 0, bCat nuc transl 2, MT stabilize HCS 2, BaF3 parental 5, KLF5 inh 1 and Ba/F3 V617F tox 4.
Screening O=C1C2CCCN2C(c2ccc(Cl)cc2)N1c1ccccn1 (configuration not stated) returned IEC-6 cytotox -1, bCat nuc transl -2, MT stabilize HCS 4, BaF3 parental -1, KLF5 inh 5 and Ba/F3 V617F tox -1.
For CC(=O)Nc1ccccc1C(=O)OCc1ccccc1F the results were IEC-6 cytotox 5, bCat nuc transl -2, MT stabilize HCS 8, BaF3 parental -1, KLF5 inh -123 and Ba/F3 V617F tox 5.
Screening Cc1[nH]c2ccccc2c1C(=O)C(=O)N1CCC2(CC1)OCCO2 returned IEC-6 cytotox 4, bCat nuc transl -1, MT stabilize HCS 3, BaF3 parental 1, KLF5 inh 1 and Ba/F3 V617F tox 2.
For COc1cccc(NP(=O)(Oc2ccccc2)Oc2ccccc2)c1 the results were IEC-6 cytotox 12, bCat nuc transl 0, MT stabilize HCS 18*, BaF3 parental 7, KLF5 inh 6 and Ba/F3 V617F tox 3.
`CC1=CC(=C2C(=O)NC(=S)NC2=O)C=C(C(F)(F)F)N1Cc1ccccc1` gave IEC-6 cytotox 9, bCat nuc transl 24, MT stabilize HCS 15*, BaF3 parental 14, KLF5 inh 25 and Ba/F3 V617F tox 5.
Screening CC(=Nc1ccc(F)cc1)c1c(O)n(C)c(=O)[nH]c1=O returned IEC-6 cytotox -3 and KLF5 inh -26.
For O=[N+]([O-])NC1=NCN(Cc2ccco2)CN1Cc1ccco1 the results were IEC-6 cytotox -2, bCat nuc transl 3, MT stabilize HCS 4, BaF3 parental 4, KLF5 inh 18 and Ba/F3 V617F tox 2.
Screening Cc1c(NC(NC(=O)CF)C(Cl)(Cl)Cl)c(=O)n(-c2ccccc2)n1C (configuration not stated) returned IEC-6 cytotox 0, bCat nuc transl -1, MT stabilize HCS 3, BaF3 parental 6, KLF5 inh -5 and Ba/F3 V617F tox -1.
For CCOc1ccc(N2C(=O)/C(=C\c3cccs3)C(=O)NC2=S)cc1 the results were IEC-6 cytotox -8, bCat nuc transl -4, MT stabilize HCS 2, BaF3 parental 12, KLF5 inh -18, Ba/F3 V617F tox 63*, BaF3 tox 2 -5 and JAK2V617F confrm -5.
`CN(C)C(=O)Oc1ccc(OCc2nc3ccccc3[nH]2)cc1` gave IEC-6 cytotox 14, bCat nuc transl -2, MT stabilize HCS 7, BaF3 parental 23, KLF5 inh -92, Ba/F3 V617F tox 24*, BaF3 tox 2 31* and JAK2V617F confrm 34*.
CC(Oc1ccc(-c2ccccc2)cc1)C(=O)O (configuration not stated) was read as IEC-6 cytotox -6, bCat nuc transl -1, MT stabilize HCS 4, BaF3 parental 3, KLF5 inh -14 and Ba/F3 V617F tox -3.
`COc1ccc(-n2c(-c3ccccc3[N+](=O)[O-])nc3ccccc3c2=O)cc1` gave IEC-6 cytotox -5 and KLF5 inh -12.
Screening c1ccc2c(CNC3CCCCCC3)c[nH]c2c1 returned IEC-6 cytotox 0, MT stabilize HCS 3, BaF3 parental 7, KLF5 inh -3, Ba/F3 V617F tox 27*, BaF3 tox 2 -2 and JAK2V617F confrm 38*.
O=c1c2ccccc2nc(CSc2ncnc3nc[nH]c23)n1-c1ccccc1 was read as IEC-6 cytotox 10, MT stabilize HCS 1, BaF3 parental 32*, KLF5 inh 4 and Ba/F3 V617F tox 9.
`CN1CCN(CC(=O)Nc2ccc([N+](=O)[O-])cc2C(=O)c2ccccc2)CC1` gave IEC-6 cytotox 2, bCat nuc transl 0, MT stabilize HCS 5, BaF3 parental 5, KLF5 inh -8 and Ba/F3 V617F tox 2.
